Test results as given in ChEMBL document CHEMBL4689842, “EUbOPEN Chemogenomics Library wave 1” (2021).
Several values for one entry are separate records, joined by “and”; a condition that tells them apart may be missing. Equal values may be shown once.

Tested on: HEK-293T
Test: Multiplex assay against HEK293T;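 for Population Tubulin-Different-Phenotype (%): share of the cells with healthy nuclei that show this phenotype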
Type: toxicity, cell-based
Conditions: human
Summary of the method: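 Cells stained live at seeding with Hoechst33342, BioTracker Green Microtubule Cytoskeleton Dye, MitoTracker Red and Annexin V Alexa Fluor 680 were imaged on a CQ1 microscope at 37°C and 5% CO2 after compound addition. Their classification by CellPathfinder machine-learning gating ran from Hoechst high-intensity objects versus normal cells, to healthy, pyknosed or fragmented nuclei among normal cells, to mitotic or apoptotic among pyknosed cells. Tubulin, mitochondrial-mass and membrane-permeability phenotypes are per cents of healthy-nucleus cells.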

[1] = 12 h, 1 µM, compound concentration 1 uM, replicate 1
[2] = 12 h, 1 µM, compound concentration 1 uM, replicate 2
[3] = 12 h, 10 µM, compound concentration 10 uM, replicate 1
[4] = 12 h, 10 µM, compound concentration 10 uM, replicate 2
[5] = 24 h, 1 µM, compound concentration 1 uM, replicate 1
[6] = 24 h, 1 µM, compound concentration 1 uM, replicate 2
[7] = 24 h, 10 µM, compound concentration 10 uM, replicate 1
[8] = 24 h, 10 µM, compound concentration 10 uM, replicate 2

C=CC(=O)Nc1cc2c(Nc3ccc(F)c(Cl)c3)ncnc2cc1OCCCN1CCOCC1.Cl.Cl [CANERTINIB DIHYDROCHLORIDE]
Population Apoptotic (%) [1]: 70% | Population Fragmented Nuclei (%) [1]: 22% | Population Healthy Nuclei (%) [1]: 35% | Population Hoechst High Intensity Objects (%) [1]: 22% | Population Membrane Permeable-Phenotype (%) [1]: 24% | Population Mitochondria Different-Phenotype (%) [1]: 76% | Population Mitotic Cells (%) [1]: 29% | Population Normal (%) [1]: 77% | Population Pyknosed Nuclei (%) [1]: 41% | Population Tubulin-Different-Phenotype (%) [1]: 82% | Total Cell Count [1]: 582 | Population Apoptotic (%) [2]: 47% | Population Fragmented Nuclei (%) [2]: 4% | Population Healthy Nuclei (%) [2]: 80% | Population Hoechst High Intensity Objects (%) [2]: 7% | Population Membrane Permeable-Phenotype (%) [2]: 17% | Population Mitochondria Different-Phenotype (%) [2]: 92% | Population Mitotic Cells (%) [2]: 52% | Population Normal (%) [2]: 92% | Population Pyknosed Nuclei (%) [2]: 14% | Population Tubulin-Different-Phenotype (%) [2]: 97% | Total Cell Count [2]: 863 | Population Apoptotic (%) [3]: 28% | Population Fragmented Nuclei (%) [3]: 14% | Population Healthy Nuclei (%) [3]: 60% | Population Hoechst High Intensity Objects (%) [3]: 13% | Population Membrane Permeable-Phenotype (%) [3]: 3% | Population Mitochondria Different-Phenotype (%) [3]: 12% | Population Mitotic Cells (%) [3]: 71% | Population Normal (%) [3]: 86% | Population Pyknosed Nuclei (%) [3]: 24% | Population Tubulin-Different-Phenotype (%) [3]: 12% | Total Cell Count [3]: 583 | Population Apoptotic (%) [4]: 8% | Population Fragmented Nuclei (%) [4]: 6% | Population Healthy Nuclei (%) [4]: 88% | Population Hoechst High Intensity Objects (%) [4]: 3% | Population Membrane Permeable-Phenotype (%) [4]: 2% | Population Mitochondria Different-Phenotype (%) [4]: 16% | Population Mitotic Cells (%) [4]: 91% | Population Normal (%) [4]: 96% | Population Pyknosed Nuclei (%) [4]: 5% | Population Tubulin-Different-Phenotype (%) [4]: 16% | Total Cell Count [4]: 1567 | Population Apoptotic (%) [5]: 79% | Population Fragmented Nuclei (%) [5]: 21% | Population Healthy Nuclei (%) [5]: 37% | Population Hoechst High Intensity Objects (%) [5]: 24% | Population Membrane Permeable-Phenotype (%) [5]: 8% | Population Mitochondria Different-Phenotype (%) [5]: 69% | Population Mitotic Cells (%) [5]: 20% | Population Normal (%) [5]: 75% | Population Pyknosed Nuclei (%) [5]: 40% | Population Tubulin-Different-Phenotype (%) [5]: 56% | Total Cell Count [5]: 612 | Population Apoptotic (%) [6]: 29% | Population Fragmented Nuclei (%) [6]: 5% | Population Healthy Nuclei (%) [6]: 80% | Population Hoechst High Intensity Objects (%) [6]: 10% | Population Membrane Permeable-Phenotype (%) [6]: 4% | Population Mitochondria Different-Phenotype (%) [6]: 67% | Population Mitotic Cells (%) [6]: 70% | Population Normal (%) [6]: 89% | Population Pyknosed Nuclei (%) [6]: 13% | Population Tubulin-Different-Phenotype (%) [6]: 54% | Total Cell Count [6]: 910 | Population Apoptotic (%) [7]: 21% | Population Fragmented Nuclei (%) [7]: 14% | Population Healthy Nuclei (%) [7]: 75% | Population Hoechst High Intensity Objects (%) [7]: 9% | Population Membrane Permeable-Phenotype (%) [7]: 6% | Population Mitochondria Different-Phenotype (%) [7]: 7% | Population Mitotic Cells (%) [7]: 78% | Population Normal (%) [7]: 90% | Population Pyknosed Nuclei (%) [7]: 9% | Population Tubulin-Different-Phenotype (%) [7]: 12% | Total Cell Count [7]: 665 | Population Apoptotic (%) [8]: 10% | Population Fragmented Nuclei (%) [8]: 24% | Population Healthy Nuclei (%) [8]: 73% | Population Hoechst High Intensity Objects (%) [8]: 2% | Population Membrane Permeable-Phenotype (%) [8]: 3% | Population Mitochondria Different-Phenotype (%) [8]: 3% | Population Mitotic Cells (%) [8]: 89% | Population Normal (%) [8]: 97% | Population Pyknosed Nuclei (%) [8]: 2% | Population Tubulin-Different-Phenotype (%) [8]: 8% | Total Cell Count [8]: 2738

COc1ccc(Oc2cc(NCCC(F)(F)F)c3ncc(-c4ccc(C(=O)NC5CC5)c(C)c4)n3n2)c(F)c1F [BAY-1217389]
Population Apoptotic (%) [3]: 50% and 20% | Population Fragmented Nuclei (%) [3]: 25% and 12% | Population Healthy Nuclei (%) [3]: 28% and 63% | Population Hoechst High Intensity Objects (%) [3]: 20% and 13% | Population Membrane Permeable-Phenotype (%) [3]: 17% and 25% | Population Mitotic Cells (%) [3]: 49% and 79% | Population Normal (%) [3]: 79% and 86% | Population Pyknosed Nuclei (%) [3]: 46% and 23% | Population Tubulin-Different-Phenotype (%) [3]: 79% and 68% | Total Cell Count [3]: 607 and 639 | Population Apoptotic (%) [4]: 21% and 43% | Population Fragmented Nuclei (%) [4]: 5% and 2% | Population Healthy Nuclei (%) [4]: 89% and 86% | Population Hoechst High Intensity Objects (%) [4]: 2% and 5% | Population Mitotic Cells (%) [4]: 78% and 56% | Population Normal (%) [4]: 97% and 94% | Population Pyknosed Nuclei (%) [4]: 5% and 11% | Population Tubulin-Different-Phenotype (%) [4]: 87% and 95% | Total Cell Count [4]: 1266 and 966 | Population Apoptotic (%) [7]: 53% and 25% | Population Fragmented Nuclei (%) [7]: 25% and 9% | Population Healthy Nuclei (%) [7]: 46% and 80% | Population Hoechst High Intensity Objects (%) [7]: 18% and 7% | Population Membrane Permeable-Phenotype (%) [7]: 9% and 24% | Population Mitotic Cells (%) [7]: 46% and 74% | Population Normal (%) [7]: 81% and 92% | Population Tubulin-Different-Phenotype (%) [7]: 84% | Total Cell Count [7]: 575 and 704 | Population Fragmented Nuclei (%) [8]: 10% and 4% | Population Healthy Nuclei (%) [8]: 87% and 88% | Population Hoechst High Intensity Objects (%) [8]: 3% and 6% | Population Mitotic Cells (%) [8]: 94% and 68% | Population Normal (%) [8]: 96% and 93% | Population Tubulin-Different-Phenotype (%) [8]: 91% and 95% | Total Cell Count [8]: 1717 and 1126
